Reference: publication PMC7945681 (Journal of materials chemistry. B, 2020)

Assays:
human VCAM1 = experiment: SPR measurement of peptide-VCAM1 binding; conditions: for ∣ΔΔGB∣: ∣ΔGB,trans – ΔGB,cis∣ from SPR values
Method in brief: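 Peptide-functionalised gold sensor chips, with three sensors per ligand and ligand density measured by variable angle spectroscopic ellipsometry. Chip-bound peptide was conditioned to cis or trans isomer, then exposed to human VCAM1 at 0.01–1 mg mL−1 in PBS. KD was determined for each isomer.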

VCAM1^+ BMECs = type: cell-based, human; conditions: for co-localization of the cis isomer with anti-VCAM1 antibody: VCAM1^+ BMECs, confocal microscopy

Substance	KD,trans/KD,cis (human VCAM1; affinity shift between trans and cis isomers, SPR)	∣ΔΔGB∣ (human VCAM1)	binding to BMECs in trans configuration (VCAM1^+ BMECs; BMEC labelling, fluorescence microscopy)	co-localization of the cis isomer with anti-VCAM1 antibody (VCAM1^+ BMECs)
cycloAZOB[G-VHAKQHRN-K*] (sidechain bridge or staple)	~ 130	2.93	negligible binding	clear co-localization
cycloAZOB[G-VHAKQHRN-K*]-K(Biotin) (sidechain bridge or staple)	–	–	–	co-localization with anti-VCAM1 antibodies in cis configuration
cycloAZOB[G-VHNKQHRP-K*] (sidechain bridge or staple)	–	1.84	–	–
cycloAZOB[G-VHPKQHRP-K*] (sidechain bridge or staple)	–	1.52	–	–
cycloAZOB[G-VHPKQHRS-K*] (sidechain bridge or staple)	–	2.52	–	–
